In the library only some 1.8% were active in any assay of this set; here they are far more common.
core dimer inh: inhibitors of HCV core protein dimerization, primary screen, biochemical, TR-FRET, high-throughput; TR-FRET GST/Flag-core106 dimerization, 1536-well; inhibition, % at 5 µM; hit rate 0.33% among 300,000;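 active means inhibition above the mean of all tested compounds plus 3 SD, set per screening campaign, cut at about 45% in these data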
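Assay system – GST-tagged and Flag-tagged HCV core protein residues 1-106 · Quantity – core106 proteins, GST 13.5 nM and Flag 17 nM · Benchmarks – unlabelled core106 and no-GST-core106 wells · Read-out basis – percent inhibition of core106 dimerization signal · Detection – time-resolved FRET, ex 340 nm, em 617 and 671 nm · Schedule – 4 h at 22.5 °C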
MLLE-PAM2 inh: inhibitors of PABP1 MLLE–PAM2 peptide binding, primary screen, biochemical, fluorescence polarization, FITC-PAM2, GST-MLLE. inhibition, % at 20 µM. hit rate 0.36% among 360,000. AID 588489, 2011; in the data active means inhibition above about 35%, passing the limit was not always enough
PABP FP inh: PABP poly(A) RNA binding inhibitors, primary screen, biochemical, fluorescence polarization, uHTS. Polyadenylate-binding protein 1 (Homo sapiens), P11940. calls only at 35 µM. hit rate 1% among 290,000;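 further: calls also rest on retests at 20 µM and on dose response follow-up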
eIF4H inh: human eIF4H binding inhibitors, primary screen, translation initiation inhibitor project, biochemical, uHTS, fluorescence polarization; eIF4H fluorescence polarization binding assay; inhibition, % at 35 µM; hit rate 0.94% among 290,000;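 further: calls also rest on retests at 20 µM and on dose response follow-up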
eIF4E 4G PPI: eIF4E–eIF4G protein interaction inhibitors, primary screen, biochemical, uHTS, TR-FRET, eIF4GI fragment; inhibition, % at 21.7 µM; hit rate 0.37% among 220,000; TR-FRET eIF4E-eIF4GI(517-606) binding, 2 h; AID 782, 2007;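 active means inhibition above about 30%, limit read from the data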
UBC9 SUMO inh: inhibitors of in vitro SUMOylation cascade, primary screen, biochemical, HTRF, uHTS. HTRF SUMOylation assay, SAE1/SAE2 + UBC9. AID 2006, 2009. inhibition, % at 35 µM. SUMO-conjugating enzyme UBC9 (Homo sapiens), P63279. hit rate 0.36% among 290,000; in the data active means inhibition above about 50%, passing the limit was not always enough; inconclusive means no clear call, values can overlap the other calls
Each line names hits and unclear results; the compound was inactive in the other large screens; [ ] = another dose, or the depositor's remark. Unless noted, how the calls were made is not given here.

CCCN1C(=O)/C(=c2\sc3nc(=O)c(Cc4ccc(C)cc4)nn3c2=O)c2ccccc21	none
COc1cc([C@@H]2[C@H]3CNCC=C3C(C#N)=C(N)C2(C#N)C#N)ccc1OC(C)C	PABP FP inh active, eIF4H inh 73
CCCN(CC(=O)Nc1ccccc1C)C(=O)c1cnc(C)cn1	none (no result: core dimer inh, PABP FP inh, eIF4H inh, eIF4E 4G PPI, UBC9 SUMO inh)
CC1CCC(C(C)C)C(OC(=O)COC(=O)c2ccc(N)cc2)C1 (stereo not drawn)	eIF4E 4G PPI 54
O=C(Cc1ccc(NC(=O)C2CCN(C(=O)c3ccccc3)CC2)cc1)Nc1cccc(C(=O)N2CCCCC2)c1	none (no result: core dimer inh, PABP FP inh, eIF4H inh, eIF4E 4G PPI, UBC9 SUMO inh)
O=C(/C=C/c1ccco1)Nc1cc(Cl)ccc1C(=O)O	PABP FP inh active, eIF4H inh 89
COc1ccc2oc(=O)c(-c3csc(Nc4ccc(O)cc4)n3)cc2c1	none
Fc1cccc2sc(Nc3nnc(-c4ccco4)o3)nc12	PABP FP inh active, eIF4H inh 60.7
CCCn1nc(C(=O)NNC(=O)C2CSC3(C)CCC(=O)N23)c2ccccc2c1=O (stereo not drawn)	none (no result: PABP FP inh, eIF4H inh, eIF4E 4G PPI, UBC9 SUMO inh)
Cc1ccc2oc(-c3cccc(NC(=S)NC(=O)/C=C/c4ccco4)c3)nc2c1	core dimer inh 57
O=C(Nc1cccc(S(=O)(=O)NC2=NCCCCC2)c1)c1cc(-c2ccco2)nc2ccccc12	core dimer inh 69, eIF4E 4G PPI 35, UBC9 SUMO inh 81
O=c1[nH]c2cc3c(cc2cc1CN(CCc1ccccc1)Cc1nnnn1CC1CCCO1)OCO3 (stereo not drawn)	PABP FP inh active, eIF4H inh inconclusive
O=C(Oc1ccc[nH]c1=O)c1cccc(Cl)c1	UBC9 SUMO inh 100
Cn1cnnc1SCc1ccc(-c2ccc(Br)cc2)o1	core dimer inh 64
O=C(Cc1cccc2ccccc12)N/N=C/c1ccc(F)cc1	none
O=C(CSc1nnc(-c2ccco2)n1-c1ccccc1Cl)Nc1cccc(C(=O)O)c1	none (no result: eIF4E 4G PPI)
O=C(c1cc(-c2ccco2)nn1-c1cccc(Cl)c1)N1CCCCC1	core dimer inh 56
CC1(OC(=O)C2CCCC2)C(=O)C=C2C=C(c3ccsc3)N(Cc3ccccc3)C=C2C1=O (stereo not drawn)	none
Cc1noc(C)c1COc1ccc(C(=O)N2CCN(c3ccccn3)CC2)cc1	none (no result: PABP FP inh, eIF4H inh, eIF4E 4G PPI, UBC9 SUMO inh)
COc1ccc(CCNC(=O)[C@@H](NC(=O)N2CC(=O)Nc3ccccc32)C(C)C)cc1OC	none (no result: eIF4E 4G PPI)
COc1cc(-c2noc(C)c2/C=C/c2cccc([N+](=O)[O-])c2)cc(OC)c1OC	none (no result: eIF4E 4G PPI)
COc1cccc(OCc2cc(C(=O)NCc3cnc4ccccn34)no2)c1	none (no result: eIF4E 4G PPI)
CNC(=O)COC(=O)c1c2c(nc3ccccc13)CCC2	eIF4H inh 66
CCCOC(=O)/C=C/c1c(C)[nH]c(=O)[nH]c1=O	none
Cn1nc(-c2ccccn2)nc2c(=O)n(C)c(=O)nc1-2	UBC9 SUMO inh 102
COc1ccc(C(c2c(C)[nH]n(C(N)=S)c2=O)C(C#N)C#N)cc1 (stereo not drawn)	none
Cc1ncc(CN2CCC(n3nccc3NC(=O)c3ccccc3)CC2)s1	none (no result: eIF4E 4G PPI)
O=C(O)c1ccccc1Nc1cc(Cl)c2nonc2c1[N+](=O)[O-]	MLLE-PAM2 inh 41.8 (no result: eIF4E 4G PPI)
O=C1CC(/C=C/c2ccco2)=Nc2ccccc2N1	core dimer inh 58, PABP FP inh active, eIF4H inh 95
CCc1cc2c(=O)nc3n(c2s1)Cc1ccccc1/C3=C(/O)c1ccc(F)cc1	PABP FP inh active, eIF4H inh 71
CC(C)(C)[C@H]1COC(=O)[C@H](NC(=O)OCC2c3ccccc3-c3ccccc32)C/C=C\C[C@@H](CC(=O)N[C@@H](CO)Cc2ccccc2)C(=O)N1	none (no result: core dimer inh, PABP FP inh, eIF4H inh, eIF4E 4G PPI, UBC9 SUMO inh)
Cc1ccccc1CC1(CO)CCCN(C(=O)CCCN2CCCCC2=O)C1 (stereo not drawn)	none
C=CCn1c(C)cc(C(=O)CSc2nc3ccccc3o2)c1C	PABP FP inh active, eIF4H inh 70
CC(=O)Nc1c(-c2ccccc2)nc2ncccn12	eIF4E 4G PPI 33
CCc1cc2c(=O)nc3n(c2s1)Cc1ccccc1/C3=C(/O)c1cccc([N+](=O)[O-])c1	PABP FP inh active, eIF4H inh 52
CCc1nnc(NC(=O)Cn2nc(-c3ccccc3OC)ccc2=O)s1	eIF4E 4G PPI 36
COc1ccc(C(CNC(=O)/C=C/c2c(Cl)nc3ccccn23)N(C)C)cc1 (stereo not drawn)	PABP FP inh active, eIF4H inh 7.6
Cn1c(SCC(=O)NCc2ccco2)nnc1-c1ccccc1	none
N=C1c2ccccc2CN1c1ccc(N2CCOCC2)c(S(=O)(=O)Nc2ccc(Cl)cc2)c1	none (no result: MLLE-PAM2 inh)
COc1cc(NC(=S)Nc2ccc(OC(F)F)cc2)cc(OC)c1	MLLE-PAM2 inh 41
O=c1c(/C=N/OCc2ccc(Cl)cc2Cl)c[nH]n1-c1cccc(Cl)n1	eIF4H inh 25
COc1ccc(OC)c(N2C(=O)[C@@H]3C(c4ccccc4Cl)=NO[C@@H]3C2=O)c1	core dimer inh 77, PABP FP inh active, eIF4H inh 81
O=c1cc(CO)oc(C(Nc2ccccn2)c2ccc(F)cc2)c1O (stereo not drawn)	none
CN1c2cccc3cccc(c23)N(C)C1(C)C	PABP FP inh active, eIF4H inh 73.2
c1coc(C2Nc3cccc4cccc(c34)N2)c1	PABP FP inh active, eIF4H inh 110, UBC9 SUMO inh inconclusive (no result: MLLE-PAM2 inh)
COc1ccc(NC(C)=[N+](C)CCNS(=O)(=O)c2ccc(Cl)cc2)cc1	PABP FP inh active (no result: eIF4E 4G PPI)
Cc1ccc(S(=O)(=O)N2CCCOC2CNC(=O)C(=O)NCc2cccs2)cc1 (stereo not drawn)	none
Cc1ccc(/C=C2\SC(=S)N(CC3CCCO3)C2=O)o1 (stereo not drawn)	none
N#Cc1ccc(CN2CCN(C(=O)C3CC(=O)N(c4ccccc4F)C3)CC2)cc1 (stereo not drawn)	none (no result: core dimer inh, PABP FP inh, eIF4H inh, eIF4E 4G PPI, UBC9 SUMO inh)
COC(=O)/C=C1\S/C(=N/N=C/c2ccco2)NC1=O	PABP FP inh active, eIF4H inh 61
CC(C)(C)c1nnc(NC(=S)Nc2ccccc2)s1	MLLE-PAM2 inh 43, PABP FP inh inconclusive, eIF4H inh inconclusive
CC(=O)Nc1ccc(OCCCNC(=O)c2c(-c3ccccc3)noc2C)cc1	eIF4E 4G PPI 35
O=[N+]([O-])c1cccc(-c2ccc(/C=N/n3c(-c4ccccc4)n[nH]c3=S)o2)c1	eIF4E 4G PPI 75[fluorescence artefact?]
Cc1csc(Nc2nc(N)c(C(=O)Nc3ccccc3)o2)n1	none (no result: eIF4E 4G PPI)
O=C(c1cccc(S(=O)(=O)N2CCN(c3ccccc3)CC2)c1)N1CCN(c2ccccc2O)CC1	none (no result: PABP FP inh, eIF4H inh, eIF4E 4G PPI, UBC9 SUMO inh)
O=C(NCC(c1ccco1)N1CCCCC1)c1ccc(COc2ccc(Cl)cc2)cc1 (stereo not drawn)	none (no result: core dimer inh, PABP FP inh, eIF4H inh, eIF4E 4G PPI, UBC9 SUMO inh)
CCc1ccc(NC(=O)C(=O)N/N=C(\C)CC(=O)Nc2ccccn2)cc1	PABP FP inh active
O=C(c1ccco1)[C@@H]1[C@@H]2C(=O)N(c3ccc(F)cc3)C(=O)[C@@H]2C2c3ccccc3C=CN21 (stereo partly drawn)	PABP FP inh active (no result: MLLE-PAM2 inh)
COc1ccc(OC)c(C(=O)COC(=O)c2cccnc2Cl)c1	none
Cn1cccc1CC(=O)N/N=C/c1cc([N+](=O)[O-])ccc1Cl	core dimer inh 48
